From ChEMBL document CHEMBL3124822, “Discovery of a rapidly metabolized, long-acting β(2) adrenergic receptor agonist with a short onset time incorporating a sulfone group suitable for once-daily dosing” (J Med Chem, 2014)

Assays:
[1] = biological target: Beta-3 adrenergic receptor (Homo sapiens, UniProt P13945); assay: Agonist activity at human beta3 adrenoceptor transfected in CHO cells assessed as cyclic AMP accumulation after 45 mins by fluorescence polarization assay; assay type: cell-based
[2] = biological target: Beta-1 adrenergic receptor (Homo sapiens, UniProt P08588); assay: Agonist activity at human beta1 adrenoceptor transfected in CHO cells assessed as cyclic AMP accumulation after 45 mins by fluorescence polarization assay; assay type: cell-based
[3] = biological target: Beta-2 adrenergic receptor (Homo sapiens, UniProt P07550); assay: Agonist activity at human beta2 adrenoceptor transfected in CHO cells assessed as cyclic AMP accumulation after 45 mins by fluorescence polarization assay; assay type: functional, cell-based
L5178Y = assay: Genotoxicity against mouse L5178Y cells; assay type: toxicity, cell-based
Outline: (§1)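 Acetate and 4-biphenylsulfonate salts screened in Ames and mouse lymphoma L5178Y assays, with and without a rat liver metabolic activation system.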

Salmonella typhimurium = assay: Genotoxicity in Salmonella typhimurium by Ames assay in presence of rat liver metabolic activation system; assay type: toxicity, organism-based; settings: salmonella enterica subsp. enterica serovar typhimurium; outline: as §1
Cavia porcellus [4] = assay: Bronchodilatory activity in guinea pig assessed as duration of action of inhibition of histamine-induced bronchoconstriction at 10 times EC90 administered via nebulization 2 mins prior to histamine challenge; assay type: functional
Outline: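 Conscious guinea pigs, n = 24 per group, given test agonist as a nebulized solution in dimethylacetamide–saline vehicle (2 min nebulization) before histamine (10 mM, nebulized 1.3 min) in a whole-body plethysmograph. PenH recorded for 15 min as index of airway obstruction. Dose expressed as nebulizer concentration; duration taken as time to 50% recovery.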

Cavia porcellus [5] = assay: Bronchodilatory activity in guinea pig assessed as inhibition of histamine-induced bronchoconstriction administered via nebulization 2 mins prior to histamine challenge relative to salmeterol acetate; assay type: functional
Outline: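 Conscious guinea pigs (n = 24 per group) in a whole-body plethysmograph; agonist given by 2 min nebulization before challenge with nebulized histamine (10 mM, 1.3 min). Enhanced pause (PenH) was recorded for 15 min as the index of airway obstruction. Potency was expressed as EC90 by nebulizer concentration and compared with salmeterol acetate.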

[6] = Binding affinity to guinea pig sigma receptor; design: species or system Cavia porcellus
[7] = biological target: 5-hydroxytryptamine receptor 1B (Homo sapiens, UniProt P28222); assay: Binding affinity to human 5HT1B receptor
Hepatocyte [8] = assay: Drug metabolism in human hepatocytes assessed as metabolite M11 formation at 12.5 uM after 2 hrs by LC-MS/MS analysis; assay type: ADME, cell-based
Outline: (§2)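 Human hepatocytes incubated with substrate at 12.5 μM for 2 h. Products characterized by LC–MS/MS on a C18 column, 5–95% acetonitrile gradient in water with 0.1% formic acid over 8 min. Metabolites numbered by elution order. Abundance is semiquantitative from peak heights (low/medium/high), assuming equal analyte response.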

Hepatocyte [9] = assay: Drug metabolism in human hepatocytes assessed as metabolite M13 formation at 12.5 uM after 2 hrs by LC-MS/MS analysis; assay type: ADME, cell-based; outline: as §2
Hepatocyte [10] = assay: Drug metabolism in human hepatocytes assessed as metabolite M2 formation at 12.5 uM after 2 hrs by LC-MS/MS analysis; assay type: ADME, cell-based; outline: as §2
[11] = Drug metabolism in human hepatocytes at 1 uM after 2 hrs by LC-MS/MS analysis; assay type: ADME, cell-based, Hepatocyte; settings: read-out: Drug metabolism
Outline: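 Human hepatocytes incubated with substrate at 1 μM for 2 h; percentage turnover of parent determined.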

Liver microsome = assay: Clearance in human liver microsomes; assay type: ADME
Outline: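 Compound incubated with liver microsomes; in vitro metabolic clearance expressed as (mL/min)/g liver.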

[12] = Ratio of drug uptake from blood to plasma in human; assay type: ADME
Outline: (§3)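 In vitro partitioning of the compound into the cellular fraction of rat, dog and human blood, reported as the blood:plasma ratio.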

[13] = Ratio of drug uptake from blood to plasma in dog; assay type: ADME, Canis lupus familiaris; outline: as §3
[14] = Plasma protein binding in human; assay type: ADME, cell-free; settings: read-out: PPB (converted)
[15] = Plasma protein binding in guinea pig; assay type: ADME, cell-free, Cavia porcellus; settings: read-out: PPB (converted)
[16] = Plasma protein binding in rat; assay type: ADME, cell-free; settings: read-out: PPB (converted)
Cytochrome P450 2D6 = Cytochrome P450 2D6 (Homo sapiens, UniProt P10635); assay: Inhibition of human CYP2D6 expressed in Escherichia coli; assay type: ADME
Outline: (§4)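 Human CYP isoforms expressed in E. coli; IC50 from n = 3. Probe substrates diethoxyfluorescein and 7-benzyloxyquinoline are stated for CYP3A4.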

Cytochrome P450 2C9 = Cytochrome P450 2C9 (Homo sapiens, UniProt P11712); assay: Inhibition of human CYP2C9 expressed in Escherichia coli; assay type: ADME; outline: as §4
Cytochrome P450 1A2 = biological target: T1, Cytochrome P450 1A2 (Homo sapiens, UniProt P05177); assay: Inhibition of human CYP1A2 expressed in Escherichia coli; assay type: ADME; outline: as §4
T1 sequence (P05177 whole entry): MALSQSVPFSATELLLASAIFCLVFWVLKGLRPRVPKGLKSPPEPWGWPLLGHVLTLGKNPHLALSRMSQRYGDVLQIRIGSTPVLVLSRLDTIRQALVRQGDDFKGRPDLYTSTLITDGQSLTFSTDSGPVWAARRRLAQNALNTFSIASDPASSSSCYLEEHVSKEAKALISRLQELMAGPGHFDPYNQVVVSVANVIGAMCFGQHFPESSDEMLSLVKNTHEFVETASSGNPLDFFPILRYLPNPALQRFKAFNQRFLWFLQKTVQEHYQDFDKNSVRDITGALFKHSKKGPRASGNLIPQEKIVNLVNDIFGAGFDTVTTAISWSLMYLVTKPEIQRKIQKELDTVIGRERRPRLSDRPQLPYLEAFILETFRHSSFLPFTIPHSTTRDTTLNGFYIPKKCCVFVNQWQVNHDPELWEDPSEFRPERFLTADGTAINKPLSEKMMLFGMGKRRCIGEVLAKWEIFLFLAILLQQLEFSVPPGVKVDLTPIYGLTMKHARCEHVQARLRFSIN

[17] = Oral absorption in Han Wistar rat at 2 mg/kg up to 7 hrs by LC-MS/MS analysis; assay type: ADME, organism-based; design: dose 2 mg/kg; settings: in vivo, read-out: Fa
Outline: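 Rat oral absorption from hepatic portal vein plasma, corrected for systemic circulation levels, after β-glucuronidase treatment of samples (deconjugated HPV model). Expressed as h·ng/mL.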

[18] = Oral bioavailability in beagle dog at 0.25 mg/kg up to 8 hrs by LC-MS/MS analysis; assay type: ADME, organism-based, Canis lupus familiaris; settings: in vivo
Outline: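 Beagle dogs dosed 0.25 mg/kg orally, with 0.05 mg/kg iv reference arm; plasma collected at various time points up to 8 h postdose.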

[19] = Half life in beagle dog at 0.05 mg/kg, iv up to 8 hrs by LC-MS/MS analysis; assay type: ADME, organism-based, Canis lupus familiaris; design: dose 0.05 mg/kg, route intravenous; settings: in vivo
Outline: (§5)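 Beagle dogs dosed 0.05 mg/kg intravenously; plasma collected at various time points up to 8 h postdose.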

[20] = Plasma clearance in beagle dog at 0.05 mg/kg, iv up to 8 hrs by LC-MS/MS analysis; assay type: ADME, organism-based, Canis lupus familiaris; design: dose 0.05 mg/kg, route intravenous; outline: as §5
[21] = Half life in Han Wistar rat at 0.25 mg/kg, iv up to 7 hrs by LC-MS/MS analysis; assay type: ADME, organism-based; design: dose 0.25 mg/kg, route intravenous; settings: in vivo
Outline: (§6)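 Han Wistar rats dosed 0.25 mg/kg intravenously; plasma sampled at various times up to 7 h postdose. Clearance expressed as percentage of liver blood flow.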

[22] = Oral bioavailability in Han Wistar rat at 2 mg/kg up to 7 hrs by LC-MS/MS analysis; assay type: ADME, organism-based; settings: in vivo
[23] = Volume of distribution at steady state in Han Wistar rat at 0.25 mg/kg, iv up to 7 hrs by LC-MS/MS analysis; assay type: ADME, organism-based; design: dose 0.25 mg/kg, route intravenous; settings: in vivo, read-out: Vdss; outline: as §6

Chain of Beta-2 adrenergic receptor (P07550 whole entry): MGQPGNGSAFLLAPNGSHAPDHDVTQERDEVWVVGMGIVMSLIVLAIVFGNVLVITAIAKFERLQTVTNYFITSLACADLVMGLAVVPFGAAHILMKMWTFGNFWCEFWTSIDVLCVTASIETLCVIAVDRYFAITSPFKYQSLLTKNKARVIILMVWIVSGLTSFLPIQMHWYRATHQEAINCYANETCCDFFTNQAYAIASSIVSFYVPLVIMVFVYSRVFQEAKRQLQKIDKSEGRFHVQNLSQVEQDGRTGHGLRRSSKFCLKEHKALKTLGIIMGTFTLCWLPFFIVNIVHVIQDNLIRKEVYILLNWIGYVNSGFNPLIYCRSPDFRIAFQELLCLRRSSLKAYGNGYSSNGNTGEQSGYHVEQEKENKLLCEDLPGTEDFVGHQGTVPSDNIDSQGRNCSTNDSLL
Chain of Beta-3 adrenergic receptor (P13945 whole entry): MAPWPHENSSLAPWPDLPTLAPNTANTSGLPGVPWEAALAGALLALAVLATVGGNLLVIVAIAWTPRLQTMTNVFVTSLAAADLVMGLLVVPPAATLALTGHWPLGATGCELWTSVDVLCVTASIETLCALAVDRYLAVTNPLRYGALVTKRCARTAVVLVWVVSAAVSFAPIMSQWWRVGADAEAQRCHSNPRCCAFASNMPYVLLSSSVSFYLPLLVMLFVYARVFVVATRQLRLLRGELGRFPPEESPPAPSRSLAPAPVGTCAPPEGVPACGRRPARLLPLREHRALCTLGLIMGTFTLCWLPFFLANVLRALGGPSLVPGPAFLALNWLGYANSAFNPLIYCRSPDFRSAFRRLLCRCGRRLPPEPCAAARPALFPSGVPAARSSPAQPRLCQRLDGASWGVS
Chain of 5-hydroxytryptamine receptor 1B (P28222 whole entry): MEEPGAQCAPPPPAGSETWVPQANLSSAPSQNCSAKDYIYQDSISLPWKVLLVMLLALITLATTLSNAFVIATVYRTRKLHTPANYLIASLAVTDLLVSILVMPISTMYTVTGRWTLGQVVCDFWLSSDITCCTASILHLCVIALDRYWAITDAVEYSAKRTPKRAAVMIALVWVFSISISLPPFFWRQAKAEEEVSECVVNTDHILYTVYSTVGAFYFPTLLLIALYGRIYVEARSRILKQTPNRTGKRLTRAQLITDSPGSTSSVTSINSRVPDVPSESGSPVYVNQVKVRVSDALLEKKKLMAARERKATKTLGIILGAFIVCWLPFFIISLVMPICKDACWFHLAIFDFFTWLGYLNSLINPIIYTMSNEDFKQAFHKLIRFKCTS
Chain of Beta-1 adrenergic receptor (P08588 whole entry): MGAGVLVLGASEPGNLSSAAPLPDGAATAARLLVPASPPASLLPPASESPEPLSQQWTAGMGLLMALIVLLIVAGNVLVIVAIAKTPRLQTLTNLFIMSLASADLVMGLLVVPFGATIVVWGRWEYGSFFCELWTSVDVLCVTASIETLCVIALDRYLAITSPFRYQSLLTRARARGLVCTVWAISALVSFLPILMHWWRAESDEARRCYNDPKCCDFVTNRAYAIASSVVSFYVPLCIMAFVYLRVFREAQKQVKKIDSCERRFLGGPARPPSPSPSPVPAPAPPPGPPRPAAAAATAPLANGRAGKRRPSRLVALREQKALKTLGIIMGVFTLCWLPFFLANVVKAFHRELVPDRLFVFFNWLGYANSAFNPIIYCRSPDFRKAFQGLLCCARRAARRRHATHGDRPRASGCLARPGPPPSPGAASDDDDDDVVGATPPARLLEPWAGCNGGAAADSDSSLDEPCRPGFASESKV
Chain of Cytochrome P450 2C9 (P11712 whole entry): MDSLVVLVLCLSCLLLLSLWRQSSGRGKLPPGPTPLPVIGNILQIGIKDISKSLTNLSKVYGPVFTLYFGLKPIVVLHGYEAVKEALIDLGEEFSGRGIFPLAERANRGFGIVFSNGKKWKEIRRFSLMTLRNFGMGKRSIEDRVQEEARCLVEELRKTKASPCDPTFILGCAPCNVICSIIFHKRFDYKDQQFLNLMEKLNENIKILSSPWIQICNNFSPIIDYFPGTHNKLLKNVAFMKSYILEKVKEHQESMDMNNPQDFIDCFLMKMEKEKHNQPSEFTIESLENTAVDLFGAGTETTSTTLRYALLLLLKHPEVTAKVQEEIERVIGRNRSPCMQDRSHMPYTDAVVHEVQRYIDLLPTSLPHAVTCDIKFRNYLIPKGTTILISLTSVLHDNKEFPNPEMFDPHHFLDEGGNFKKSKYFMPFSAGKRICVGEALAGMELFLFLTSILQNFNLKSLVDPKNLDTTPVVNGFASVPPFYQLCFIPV
Chain of Cytochrome P450 2D6 (P10635 whole entry, canonical isoform): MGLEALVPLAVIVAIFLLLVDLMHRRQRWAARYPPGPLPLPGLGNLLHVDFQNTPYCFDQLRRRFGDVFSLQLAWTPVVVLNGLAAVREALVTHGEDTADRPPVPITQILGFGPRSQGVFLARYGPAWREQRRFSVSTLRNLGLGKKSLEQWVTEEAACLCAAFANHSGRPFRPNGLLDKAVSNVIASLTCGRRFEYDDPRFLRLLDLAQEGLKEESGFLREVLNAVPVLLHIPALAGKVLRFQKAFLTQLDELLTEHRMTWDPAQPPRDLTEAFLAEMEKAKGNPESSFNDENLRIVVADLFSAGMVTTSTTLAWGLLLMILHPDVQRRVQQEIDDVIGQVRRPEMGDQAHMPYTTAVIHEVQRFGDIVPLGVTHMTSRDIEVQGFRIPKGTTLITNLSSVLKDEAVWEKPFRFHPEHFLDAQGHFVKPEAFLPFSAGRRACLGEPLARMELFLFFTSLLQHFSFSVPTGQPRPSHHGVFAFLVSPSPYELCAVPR

Compound `CC(=O)O.O=S(=O)(c1cccc(CCCCOCCCCCCNC[C@H](O)c2ccc(O)c(CO)c2)c1)C1CCCC1` has an EC50 [1] of 794 nM, an EC50 [2] of 501 nM and an EC50 [3] of 2 nM. For the same compound, the Activity (L5178Y) was “Non-toxic”, the Activity (Salmonella typhimurium) was “Non-toxic” and the Time (Cavia porcellus [4]) was over 24 h. For the same compound, the “fold change (FC)” value (Cavia porcellus [5]) was 5, the pIC50 [6] was 6.8 and the IC50 [7] was 100 nM. The Drug metabolism (Hepatocyte [8]) was “Active”, the Drug metabolism (Hepatocyte [9]) was “Active” and the Drug metabolism (Hepatocyte [10]) was “Active”. The metabolised at 2 h, 1 µM [11] was 90%, the CLH (Liver microsome) was 8 mL/min/g and the blood plasma ratio [12] was 0.65. It also gave a blood plasma ratio [13] of 0.6, a fraction unbound [14] of 0.02 and a fraction unbound [15] of 0.03. It also gave a fraction unbound [16] of 0.02, an IC50 (Cytochrome P450 2D6) of 6400 nM and an IC50 (Cytochrome P450 2C9) of over 10000 nM. It also gave an IC50 (Cytochrome P450 1A2) of over 100000 nM, an AUC at 7 h [17] of 15.9 ng·h/mL and a bioavailability [18] of 3%. For the same compound, the half-life [19] was 24 min, the clearance [20] was 3.7 mL/min/kg and the half-life [21] was 30 min. It also gave a bioavailability [22] of under 2% and a Vd [23] of 1.1 L/kg.
